≈ marks a conversion by molar mass, not a printed value. Calls of active or inactive are those of the source. No cut-off for these calls is given here. Where a SMILES comes first, the peptide text is derived from it. Bridges are numbered along the chain shown (N, C = ends). The star is where a group is joined. X1 = CC(C)[C@H](C)C(=O)*; X2 = C(=C\c1ccccc1)/N*
Key:
A2780 = experiment: Cytotoxicity against human A2780 cells assessed as reduction in cell viability after 72 hrs by MTT assay; type: functional, cell-based; details: A2780, 72 h
Summary of the method: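 A2780 ovarian carcinoma cells were grown in RPMI-1640 with 10% FBS, penicillin and streptomycin, about 9000 cells/well, preincubated overnight. Increasing compound concentrations were applied for 72 h, then MTT was added. Absorbance read at 544 nm minus the 690 nm reference.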

Bacillus subtilis [1] = experiment: Induction of DNA damage in Bacillus subtilis isolate 1S34 assessed as increase in yorB promoter activity at 20 nmol after 14 to 18 hrs by beta-galactosidase reporter gene assay; type: functional, organism-based
Summary of the method: (§1)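 Agar-based β-galactosidase promoter-reporter assay. B. subtilis 1S34 grown to stationary phase in LB with spectinomycin 50 μg/mL, then set at 3 × 10^7 CFU/mL in LB soft agar (0.7%) containing X-Gal 150 μg/mL. Test compounds spotted at 20 nmol; reference antibiotics given on paper discs (5–30 μg). Plates read for promoter induction after 14–18 h at 30 °C.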

Staphylococcus aureus [2] = experiment: Antimicrobial activity against Staphylococcus aureus after 16 to 20 hrs by broth micro dilution method; type: functional
Summary of the method: (§2)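 Broth microdilution per CLSI in cation-adjusted Mueller-Hinton broth. Inoculum made by direct colony suspension, 5 × 10^5 CFU/mL final, added to serial 2-fold compound dilutions. Plates kept 16–20 h at 37 °C in ambient air. MIC is the lowest concentration with no visible growth. Strains are ATCC CLSI quality-control strains; A. baumannii 09987 is a Bonn clinical isolate.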

Escherichia coli = experiment: Antimicrobial activity against Escherichia coli after 16 to 20 hrs by broth micro dilution method; type: functional, organism-based; summary of the method: as §2
Staphylococcus aureus [3] = experiment: Disruption of inner membrane potential in Staphylococcus aureus NCTC 8325 at 0.2 uM measured after 30 to 60 mins by DiOC2(3) dye based fluorescence assay; type: functional, organism-based
Summary of the method: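 S. aureus NCTC 8325 grown to exponential phase in LB, resuspended in PBS at OD600 0.5, and loaded with 30 μM DiOC2(3) for 15 min before compound addition. Fluorescence read 30 and 60 min later: excitation 485 nm, emission 530 nm (green) and 630 nm (red). Controls were CCCP 5 μM and DMSO. Two runs on different days with independent cultures.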

Homo sapiens [4] = organism: Homo sapiens; experiment: Induction of apoptosis in human Jurkat 16 cells assessed as activation of caspase 3 at 1 uM using Ac-DEVD-AMC as substrate measured up to 4 hrs by […]; type: functional, cell-based
[5] = test system: Mycobacterium tuberculosis; experiment: Antimicrobial activity against Mycobacterium tuberculosis H37Rv up to 100 uM after 5 days by resazurin dye based assay; type: functional, organism-based
Summary of the method: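 M. tuberculosis H37Rv was grown aerobically at 37 °C in Middlebrook 7H9 with ADS enrichment, 0.5% glycerol and 0.05% tyloxapol, then precultured to log phase (OD600 0.5−1). Cells were seeded at 1 × 10^5 per well on 2-fold dilutions over 100−0.78 μM and held 5 days at 37 °C. Resazurin was added for 16 h at ambient temperature, then cells were formalin-fixed and fluorescence read (ex 540, em 590 nm). Growth is relative to rifampicin (0%) and DMSO (100%).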

NOMO-1 = experiment: Cytotoxicity against human NOMO1 cells assessed as reduction in cell viability after 24 hrs by MTT assay; type: functional, cell-based; details: NOMO-1, 24 h
Summary of the method: (§3)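 Suspension cells at 5 × 10^5 cells/mL, exposed 24 h to varying compound concentrations; 0.1% v/v DMSO as negative control. MTT added to 1 mg/mL final for 60 min, cells pelleted, formazan extracted in DMSO for 25 min at rt, A570 read with 650 nm reference. Viability relative to DMSO set at 100%; IC50 from fitted curves.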

Ramos [6] = experiment: Induction of apoptosis in human Ramos cells assessed as activation of caspase 3 at 10 uM using Ac-DEVD-AMC as substrate measured up to 4 hrs by immuno blot analysis; type: functional, cell-based
Homo sapiens [7] = organism: Homo sapiens; experiment: Induction of apoptosis in human Jurkat 16 cells assessed as maximum activation of caspase 3 at 1 uM using Ac-DEVD-AMC as substrate measured after 6 to 7 hrs by immuno blot analysis; type: functional, cell-based
[8] = Cytotoxicity against human Jurkat 16 cells assessed as reduction in cell viability after 24 hrs by MTT assay; type: functional, cell-based; summary of the method: as §3
Ramos [9] = experiment: Induction of apoptosis in human Ramos cells assessed as maximum activation of caspase 3 at 10 uM using Ac-DEVD-AMC as substrate measured after 6 to 7 hrs by immuno blot analysis; type: functional, cell-based
Ramos [10] = experiment: Induction of apoptosis in human Ramos cells assessed as activation of caspase 3 at 1 uM using Ac-DEVD-AMC as substrate measured up to 4 hrs by immuno blot analysis; type: functional, cell-based
Acinetobacter baumannii = experiment: Antimicrobial activity against Acinetobacter baumannii isolate 09987 after 16 to 20 hrs by broth micro dilution method; type: functional, organism-based; summary of the method: as §2
Enterococcus faecium = experiment: Antimicrobial activity against vancomycin-resistant Enterococcus faecium isolate BM 4147-1 after 16 to 20 hrs by broth micro dilution method; type: functional
Klebsiella pneumoniae = experiment: Antimicrobial activity against Klebsiella pneumoniae after 16 to 20 hrs by broth micro dilution method; type: functional, organism-based; summary of the method: as §2
MEF = experiment: Inhibition of autophagy in mouse MEF expressing mCitrine-hLC3B assessed as reduction in amino acid starvation-induced degradation of LC3 at 10 uM after 4 hrs by flow cytometry; type: functional, cell-based
Summary of the method: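 MEFs stably expressing mCitrine-hLC3B were held 4 h in full medium or EBSS starvation medium with 10 μM compound; bafilomycin A1 10 nM was the inhibition control. Cells were trypsinized, washed and read by flow cytometry for median mCitrine fluorescence. Values normalized to DMSO-treated full-medium cells; mean ± SD of 3 independent analyses; Student's t test.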

Ramos [11] = experiment: Induction of apoptosis in human Ramos cells assessed as PARP cleavage at 10 uM cotreated with pan-caspase inhibitor QVD-OPh measured after 2 to 8 hrs by Western blot analysis; type: functional, cell-based
Summary of the method: (§4)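 Ramos cells were exposed for 2–8 h with or without Q-VD-OPh 10 μM; staurosporine 2.5 μM served as positive control. Cells were lysed in Tris/Triton buffer with phosphatase and protease inhibitors. Then 25 μg protein was run on 10% SDS-PAGE and blotted to PVDF for PARP cleavage, with β-actin as loading control.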

Ramos [12] = experiment: Induction of apoptosis in human Ramos cells assessed as increase in PARP cleavage at 10 uM measured up to 4 to 8 hrs by immuno blot analysis; type: functional, cell-based; summary of the method: as §4
Homo sapiens [13] = organism: Homo sapiens; experiment: Induction of apoptosis in human Jurkat 16 cells assessed as increase in PARP cleavage at 10 uM measured up to 4 to 8 hrs by immuno blot analysis; type: functional, cell-based
Bacillus subtilis [14] = experiment: Induction of RNA damage in Bacillus subtilis isolate 1S34 assessed as increase in helD promoter activity at 20 nmol after 14 to 18 hrs by beta-galactosidase reporter gene assay; type: functional, organism-based; summary of the method: as §1
Homo sapiens [15] = organism: Homo sapiens; experiment: Induction of apoptosis in human Jurkat 16 cells assessed as maximum activation of caspase 3 at 10 uM using Ac-DEVD-AMC as substrate measured after 6 to 7 hrs by immuno blot analysis; type: functional, cell-based
Klebsiella aerogenes = experiment: Antimicrobial activity against Enterobacter aerogenes after 16 to 20 hrs by broth micro dilution method; type: functional, organism-based; summary of the method: as §2
Ramos [16] = experiment: Cytotoxicity against human Ramos cells assessed as reduction in cell viability after 24 hrs by MTT assay; type: functional, cell-based; summary of the method: as §3
Bacillus subtilis [17] = experiment: Induction of cell envelope stress in Bacillus subtilis isolate 1S34 assessed as increase in liaI promoter activity at 20 nmol after 14 to 18 hrs by beta-galactosidase reporter gene assay; type: functional, organism-based; summary of the method: as §1
Bacillus subtilis [18] = experiment: Induction of translation arrest in Bacillus subtilis isolate 1S34 assessed as increase in bmrC promoter activity at 20 nmol after 14 to 18 hrs by beta-galactosidase reporter gene assay; type: functional, organism-based
Pseudomonas aeruginosa = experiment: Antimicrobial activity against Pseudomonas aeruginosa after 16 to 20 hrs by broth micro dilution method; type: functional, organism-based; summary of the method: as §2
Homo sapiens [19] = organism: Homo sapiens; experiment: Induction of apoptosis in human Jurkat 16 cells assessed as activation of caspase 3 at 10 uM using Ac-DEVD-AMC as substrate measured up to 4 hrs by immuno blot analysis; type: functional, cell-based
Bacillus subtilis [20] = experiment: Induction of cell envelope stress in Bacillus subtilis isolate 1S34 assessed as increase in ypuA promoter activity at 20 nmol after 14 to 18 hrs by beta-galactosidase reporter gene assay; type: functional, organism-based; summary of the method: as §1
HL-60 = experiment: Cytotoxicity against human HL60 cells assessed as reduction in cell viability after 24 hrs by MTT assay; type: functional, cell-based; details: HL-60, 24 h; summary of the method: as §3
Ramos [21] = experiment: Induction of apoptosis in human Ramos cells assessed as maximum activation of caspase 3 at 1 uM using Ac-DEVD-AMC as substrate measured after 6 to 7 hrs by immuno blot analysis; type: functional, cell-based

CC[C@H](C)[C@@H]1NC(=O)[C@@H](NC(=O)[C@@H](C)C(C)C)CSSC[C@@H](C(=O)N/C=C/c2ccccc2)NC(=O)[C@H]([C@@H](C)CC)NC(=O)[C@H]([C@@H](C)CC)NC(=O)[C@H]([C@@H](C)CC)NC1=O (X1-CIIIIC-X2; disulfide 1-6)
IC50 (A2780): 2.6 µM | Activity (Bacillus subtilis [1]): inactive | MIC (Staphylococcus aureus [2]): 6.2 µM (≈ 5.42 µg/mL) | Activity (Escherichia coli): inactive | Activity (Staphylococcus aureus [3]): Active | Activity (Homo sapiens [4]): inactive | Activity [5]: inactive | IC50 (NOMO-1): 10 µM | Activity (Ramos [6]): Active | Activity (Homo sapiens [7]): inactive | IC50 [8]: 4.6 µM | Activity (Ramos [9]): Active | Activity (Ramos [10]): inactive | Activity (Acinetobacter baumannii): inactive | MIC (Enterococcus faecium): 12 µM (≈ 10.5 µg/mL) | Activity (Klebsiella pneumoniae): inactive | inhibition (MEF): inactive | Activity (Ramos [11]): inactive | Activity (Ramos [12]): Active | Activity (Homo sapiens [13]): Active | Activity (Bacillus subtilis [14]): inactive | Activity (Homo sapiens [15]): Active | Activity (Klebsiella aerogenes): inactive | IC50 (Ramos [16]): 5.9 µM | Activity (Bacillus subtilis [17]): Active | Activity (Bacillus subtilis [18]): inactive | Activity (Pseudomonas aeruginosa): inactive | Activity (Homo sapiens [19]): Active | Activity (Bacillus subtilis [20]): Active | IC50 (HL-60): 28 µM | Activity (Ramos [21]): inactive

From ChEMBL document CHEMBL4138145, “Cyclic Cystine-Bridged Peptides from the Marine Sponge Clathria basilana Induce Apoptosis in Tumor Cells and Depolarize the Bacterial Cytoplasmic Membrane” (J Nat Prod, 2017)
